According to ChEMBL document CHEMBL4433246, “Synthesis and Optimization of Kv7 (KCNQ) Potassium Channel Agonists: The Role of Fluorines in Potency and Selectivity” (ACS Med Chem Lett, 2019):

Tests used:
[1] = target: Voltage-gated potassium channel, KQT; KCNQ2(Kv7.2)/KCNQ3(Kv7.3) (Homo sapiens) (UniProt O43526+O43525); assay: Agonist activity at human Kv7.2/Kv7.3 expressed in HEK293 cells assessed as drug concentration that doubles the conductance at voltage leading to 15% channel activation at holding potential of at -80 mV by whole cell patch clamp electrophysiology assay; assay type: cell-based
In short: (§1)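 High-throughput automated electrophysiology on an IonWorks Barracuda platform using HEK293 cells expressing the human channel. Ten-point concentration–response curves were run. EC2x is the agonist concentration that doubles conductance at the voltage giving 15% channel activation. Values come from 2–5 individual assay determinations and are given as mean ± SD. The reference agonist was run in 6–431 repeats.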

[2] = target: T1, Potassium voltage-gated channel subfamily KQT member 4 (Homo sapiens) (UniProt P56696); assay: Agonist activity at human Kv7.4 expressed in HEK293 cells assessed as drug concentration that doubles the conductance at voltage leading to 15% channel activation at holding potential of at -80 mV by whole cell patch clamp electrophysiology assay; assay type: cell-based; in short: as §1
T1 sequence (whole entry): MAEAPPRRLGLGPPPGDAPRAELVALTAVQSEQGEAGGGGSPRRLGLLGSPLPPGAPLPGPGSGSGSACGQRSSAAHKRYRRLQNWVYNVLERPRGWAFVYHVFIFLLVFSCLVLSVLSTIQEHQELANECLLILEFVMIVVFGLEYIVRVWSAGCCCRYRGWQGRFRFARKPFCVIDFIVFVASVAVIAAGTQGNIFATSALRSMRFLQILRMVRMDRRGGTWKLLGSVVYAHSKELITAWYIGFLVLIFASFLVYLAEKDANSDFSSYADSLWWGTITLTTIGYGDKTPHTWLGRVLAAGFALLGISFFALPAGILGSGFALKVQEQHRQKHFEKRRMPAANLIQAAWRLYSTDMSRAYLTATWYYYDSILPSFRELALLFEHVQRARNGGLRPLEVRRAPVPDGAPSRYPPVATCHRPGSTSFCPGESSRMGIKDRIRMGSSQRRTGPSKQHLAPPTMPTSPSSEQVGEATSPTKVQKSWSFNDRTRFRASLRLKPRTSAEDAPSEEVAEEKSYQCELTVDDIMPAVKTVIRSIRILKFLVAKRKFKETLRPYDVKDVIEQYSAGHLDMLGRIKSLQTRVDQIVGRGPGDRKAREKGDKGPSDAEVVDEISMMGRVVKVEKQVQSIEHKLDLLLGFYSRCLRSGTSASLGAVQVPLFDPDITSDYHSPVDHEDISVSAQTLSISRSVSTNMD

[3] = target: KCNQ4/KCNQ5 (Homo sapiens) (UniProt Q9NR82+P56696); assay: Agonist activity at human Kv7.4/Kv7.5 expressed in HEK293 cells assessed as drug concentration that doubles the conductance at voltage leading to 15% channel activation at holding potential of at -80 mV by whole cell patch clamp electrophysiology assay; assay type: cell-based; in short: as §1
[4] = target: Voltage-gated potassium channel KCNQ3/KCNQ5 (Homo sapiens) (UniProt O43525+Q9NR82); assay: Agonist activity at human Kv7.3/Kv7.5 expressed in HEK293 cells assessed as drug concentration that doubles the conductance at voltage leading to 15% channel activation at holding potential of at -80 mV by whole cell patch clamp electrophysiology assay; assay type: cell-based; in short: as §1
[5] = species: Homo sapiens; assay: Selectivity index, ratio of EC2x for human Kv7.4/5 expressed in HEK293 cells to EC2x for EC2x for human Kv7.2/3 expressed in HEK293 cells; assay type: cell-based
In short: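 Selectivity index calculated as EC2x(Kv7.4/Kv7.5) divided by EC2x(Kv7.2/Kv7.3). Both EC2x values came from IonWorks Barracuda automated electrophysiology in HEK293 cells, using 10-point concentration curves and the doubled-conductance definition at 15% activation voltage.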

[6] = target: Voltage-gated potassium channel, KQT; KCNQ2(Kv7.2)/KCNQ3(Kv7.3) (Homo sapiens, UniProt O43525+O43526); assay: Agonist activity at human Kv7.2/Kv7.3 expressed in CHO cells at holding potential of at -85 mV by whole cell patch clamp electrophysiology assay; assay type: cell-based
[7] = Half life in human liver microsomes; assay type: ADME, Microsome
In short: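 Stability was measured by incubation with pooled human liver microsomes. Half-life is reported in minutes.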

Sequence of Voltage-gated potassium channel, KQT; KCNQ2(Kv7.2)/KCNQ3(Kv7.3) (O43526 whole entry): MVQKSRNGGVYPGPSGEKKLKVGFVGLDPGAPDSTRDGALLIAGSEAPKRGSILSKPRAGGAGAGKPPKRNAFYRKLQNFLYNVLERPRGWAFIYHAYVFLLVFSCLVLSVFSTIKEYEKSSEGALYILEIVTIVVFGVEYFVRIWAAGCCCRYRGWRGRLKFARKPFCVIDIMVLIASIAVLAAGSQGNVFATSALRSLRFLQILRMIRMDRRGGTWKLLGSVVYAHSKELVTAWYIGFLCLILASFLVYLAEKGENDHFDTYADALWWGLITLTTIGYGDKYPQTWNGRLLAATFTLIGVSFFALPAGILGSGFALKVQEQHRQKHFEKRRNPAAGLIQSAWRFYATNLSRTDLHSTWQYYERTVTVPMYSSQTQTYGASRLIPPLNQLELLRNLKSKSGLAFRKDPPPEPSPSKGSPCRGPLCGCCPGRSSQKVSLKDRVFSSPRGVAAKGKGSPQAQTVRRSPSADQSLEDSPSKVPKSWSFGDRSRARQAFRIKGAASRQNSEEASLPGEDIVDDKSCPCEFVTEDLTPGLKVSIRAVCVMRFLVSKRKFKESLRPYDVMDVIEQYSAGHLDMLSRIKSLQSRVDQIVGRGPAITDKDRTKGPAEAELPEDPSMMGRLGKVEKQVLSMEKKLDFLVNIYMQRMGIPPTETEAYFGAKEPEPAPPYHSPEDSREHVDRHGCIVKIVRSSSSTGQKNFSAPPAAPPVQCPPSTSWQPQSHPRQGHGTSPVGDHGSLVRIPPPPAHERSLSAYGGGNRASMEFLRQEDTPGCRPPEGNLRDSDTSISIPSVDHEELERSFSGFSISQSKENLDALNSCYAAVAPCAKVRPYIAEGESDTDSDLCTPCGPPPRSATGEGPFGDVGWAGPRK
Sequence of Voltage-gated potassium channel, KQT; KCNQ2(Kv7.2)/KCNQ3(Kv7.3) (O43525 whole entry): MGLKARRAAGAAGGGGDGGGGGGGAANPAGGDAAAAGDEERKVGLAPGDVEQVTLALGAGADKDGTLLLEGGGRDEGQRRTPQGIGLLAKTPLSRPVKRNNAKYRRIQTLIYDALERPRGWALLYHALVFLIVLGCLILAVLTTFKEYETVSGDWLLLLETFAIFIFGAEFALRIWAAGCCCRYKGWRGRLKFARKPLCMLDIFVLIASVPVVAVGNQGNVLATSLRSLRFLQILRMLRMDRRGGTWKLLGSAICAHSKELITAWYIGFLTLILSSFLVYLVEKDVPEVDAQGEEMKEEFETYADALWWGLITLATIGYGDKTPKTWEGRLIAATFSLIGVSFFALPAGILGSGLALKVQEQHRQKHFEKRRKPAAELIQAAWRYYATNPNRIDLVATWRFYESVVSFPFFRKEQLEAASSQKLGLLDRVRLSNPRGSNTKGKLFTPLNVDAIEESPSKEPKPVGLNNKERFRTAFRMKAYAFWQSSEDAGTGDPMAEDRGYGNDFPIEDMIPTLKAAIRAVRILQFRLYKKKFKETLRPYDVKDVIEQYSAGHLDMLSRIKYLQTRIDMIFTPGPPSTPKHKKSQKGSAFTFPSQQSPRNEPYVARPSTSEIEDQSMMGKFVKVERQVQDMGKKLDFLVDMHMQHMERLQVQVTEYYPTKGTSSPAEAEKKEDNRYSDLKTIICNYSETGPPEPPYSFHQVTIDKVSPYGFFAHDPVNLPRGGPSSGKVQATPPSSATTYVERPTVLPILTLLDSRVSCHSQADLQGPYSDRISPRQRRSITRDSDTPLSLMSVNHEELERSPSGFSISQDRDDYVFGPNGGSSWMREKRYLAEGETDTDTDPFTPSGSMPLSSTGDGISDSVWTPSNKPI

Row | SMILES | EC2 [1] [µM] | EC2 [2] [µM] | EC2 [3] [µM] | EC2 [4] [µM] | Selectivity Index [5] | EC50 [6] [µM] | half-life [7] [h]
1 | CCOC(=O)Nc1cc(C(F)(F)F)c(NCc2ccc(C(F)(F)F)cc2)c(F)c1N | > 10 | > 10 | > 10 | > 10 |  |  | 
2 | CCOC(=O)Nc1ccc(NCc2cccc(C(F)(F)F)c2)c(F)c1N | 0.14 | 0.4 | 0.66 | 0.2 | 4.7 |  | 
3 | CCOC(=O)Nc1ccc(NCc2ccc(F)cc2)nc1N | 2 | 5.62 | 3.5 | 1.58 | 1.8 |  | 
4 | Nc1c(F)c(NCc2ccc(C(F)(F)F)cc2F)cc(F)c1NC(=O)OC1CC1 | 1.47 | 0.55 | > 10 | > 10 | > 7 |  | 
5 | CCOC(=O)Nc1ccc(NCc2ccc(F)cc2)c(F)c1N |  |  |  |  |  | 0.6 | 
6 | CC(C)OC(=O)Nc1ccc(NCc2ccc(C(F)(F)F)cc2)c(F)c1N | 0.16 | 0.19 | 4.98 | 0.16 | 31 |  | 7.52
7 | Nc1c(NC(=O)OC2CC2)ccc(NCc2ccc(C(F)(F)F)cn2)c1F | 0.79 | 0.9 | 0.96 | 0.72 | 1.2 |  | 
8 | Nc1c(F)c(NCc2ccc(C(F)(F)F)cc2F)c(F)c(F)c1NC(=O)OC1CC1 | > 10 | > 10 | > 10 | > 10 |  |  | 
9 | CCOC(=O)Nc1ccc(NCc2ccc(C(F)(F)F)cn2)c(F)c1N | 0.66 | 0.85 | 0.59 | 0.79 | 0.9 |  | 
10 | Nc1c(NC(=O)OC2CC2)ccc(NCc2ncc(C(F)(F)F)cc2F)c1F | 1.39 | > 10 | > 10 | > 10 | > 7 |  | 
11 | Nc1c(NC(=O)OC2CC2)ccc(NCc2ccc(C(F)(F)F)nc2)c1F | 0.71 | 1.13 | 1.36 | 0.69 | 1.9 |  | 
12 | Nc1c(NC(=O)OC2CC2)ccc(NCc2ccc(C(F)(F)F)cc2)c1F | 0.11 | 0.38 | 0.28 | 0.23 | 2.5 |  | 
13 | CCOC(=O)Nc1ccc(NCc2ccc(C(F)(F)F)cc2F)c(F)c1N | 0.18 | 0.11 | 0.3 | 0.34 | 1.7 |  | 
14 | Nc1c(NC(=O)OC2CC2)cc(F)c(NCc2ccc(C(F)(F)F)cc2F)c1F | 0.93 | > 10 | > 10 | > 10 | > 10 |  | 1.27
15 | CCOC(=O)Nc1ccc(NCc2ccc(C(F)(F)F)nc2)c(F)c1N | 0.61 | 0.95 | 1.27 | 0.69 | 2.1 |  | 6.77
16 | CCOC(=O)Nc1ccc(NCc2ccc(C(F)(F)F)cc2)c(F)c1N | 0.26 | 0.1 | 0.09 | 0.29 | 0.3 |  | 5.73
17 | Nc1c(NC(=O)OC2CC2)cc(F)c(NCc2ncc(C(F)(F)F)cc2F)c1F | > 10 | > 10 | > 10 | > 10 |  |  | 
18 | Nc1c(F)c(NCc2ncc(C(F)(F)F)cc2F)cc(F)c1NC(=O)OC1CC1 | 1 | > 10 | > 10 | > 10 | > 10 |  | 
19 | CCOC(=O)Nc1ccc(NCc2ccc(C(F)(F)F)c(C#N)n2)c(F)c1N | 1.6 | 2.17 | 2.33 | 1.3 | 1.5 |  | 
20 | CCOC(=O)Nc1ccc(NCc2ccc(F)cc2)cc1N [EZOGABINE] | 0.33 |  |  | 0.34 |  |  | 16.2
21 | CCOC(=O)Nc1cc(F)c(NCc2ccc(C(F)(F)F)cc2)cc1N | 1.26 | 4.65 | > 10 | > 10 | > 7 |  | 
22 | Nc1c(NC(=O)OC2CC2)ccc(NCc2ccc(C(F)(F)F)cc2F)c1F | 0.59 | 0.21 | 0.35 | 0.47 | 0.6 |  | 
23 | CCOC(=O)Nc1ccc(NCc2cccc(S(F)(F)(F)(F)F)c2)c(F)c1N | 0.36 | 0.65 | 0.65 | 0.21 | 1.8 |  | 
